Data reported in ChEMBL document CHEMBL1133552, “Synthesis and evaluation of pharmacological and pharmacokinetic properties of 11H-[1,2,4]triazolo[4,5-c][2,3]benzodiazepin-3(2H)-ones” (J Med Chem, 2000).
Values belong to the compound of their own block, whether it stands above or below them.

Experiments:
[1] = Therapeutic index is the ratio between TD50 and ED50 (from the clonic phase of the audiogenic seizures); ND means not detectable
Procedure, shortened: (§1)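 Therapeutic index = TD50 (rotarod, ip) divided by ED50 for clonic phase of audiogenic seizures in DBA/2 mice; both by Litchfield-Wilcoxon, at least 32 animals each.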

[2] = Evaluated for anticonvulsant property in DBA/2 mice against Locomotion assessed by Rotarod test (ip administration); assay type: functional, Mus musculus
Procedure, shortened: (§2)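 Rotarod (3-cm diameter, 8 rpm): trained mice in groups of 10 tested 30 min after ip dosing; failure to stay on for 2 min = impairment. TD50 by Litchfield-Wilcoxon, at least 32 animals per value.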

[3] = Relative Lipophilicity measured by reversed-phase high performance thin-layer chromatography (RP-HPTLC); assay type: physicochemical
Procedure, shortened: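 Reversed-phase TLC; plates dried 105 °C, 1 h; mobile phase acetone/water 2:1 (v/v); 1 µL of 3 mg/mL CHCl3 solution spotted; five runs with varied placement; mean Rf converted via Rm = log[(1/Rf) - 1].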

[4] = Evaluated for anticonvulsant property in DBA/2 mice against Locomotion assessed by Rotarod test (ip administration); value ranges from 34-77.8; assay type: functional, Mus musculus; procedure, shortened: as §2
[5] = Evaluated for anticonvulsant property in DBA/2 mice against Audiogenic seizures during clonic phase (ip administration); value ranges from 26.0-44.2; assay type: functional; details: Mus musculus
Procedure, shortened: (§3)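 DBA/2 mice, genetically sound-susceptible (8-12 g, 22-25 days old, either sex), groups of 10; drug ip in 50% DMSO/50% saline (0.1 mL/10 g), auditory stimulation 30 min later; latency and incidence of clonic and tonic phases scored; ED50 via Litchfield-Wilcoxon, at least 32 animals per value.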

[6] = Evaluated for anticonvulsant property in DBA/2 mice against Locomotion assessed by Rotarod test (ip administration); value ranges from 87.3-231; assay type: functional, Mus musculus; procedure, shortened: as §2
Mus musculus = assay: Anticonvulsant activity was determined when tested at 15 min from intraperitoneal administration; assay type: functional; details: ip, 0.25 h
[7] = Evaluated for anticonvulsant property in DBA/2 mice against Audiogenic seizures during tonic phase (ip administration); ranges from [32.5-57.4]; assay type: functional; details: Mus musculus; procedure, shortened: as §3
[8] = Evaluated for anticonvulsant property in DBA/2 mice against Audiogenic seizures during clonic phase (ip administration); ranges from [39.2-81.1]; assay type: functional; details: Mus musculus; procedure, shortened: as §3
[9] = Evaluated for anticonvulsant property in DBA/2 mice against Audiogenic seizures during clonic phase (ip administration); value ranges from 46.0-132; assay type: functional; details: Mus musculus; procedure, shortened: as §3
[10] = Evaluated for anticonvulsant property in DBA/2 mice against Audiogenic seizures during tonic phase (ip administration); value ranges from 41.5-78.8; assay type: functional; details: Mus musculus; procedure, shortened: as §3
[11] = Evaluated for anticonvulsant property in DBA/2 mice against Audiogenic seizures during clonic phase (ip administration); value ranges from 10.5-38.2; assay type: functional; details: Mus musculus; procedure, shortened: as §3
[12] = Therapeutic index is the ratio between TD50 and ED50 (from the clonic phase of the audiogenic seizures); details: read-out: TI; procedure, shortened: as §1
[13] = Evaluated for anticonvulsant property in Swiss mice against MES induced seizures; value ranges from 26.8-45.8; assay type: functional; details: Mus musculus
[14] = Evaluated for anticonvulsant property in DBA/2 mice against Audiogenic seizures during tonic phase (ip administration); value ranges from 8.04-21.3; assay type: functional; details: Mus musculus; procedure, shortened: as §3
[15] = Evaluated for anticonvulsant property in Swiss mice against PTZ induced seizures; value ranges from 43.8-79.1; assay type: functional; details: Mus musculus
Procedure, shortened: (§4)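 Male Swiss mice given drug ip (50% DMSO/50% saline) 45 min before sc PTZ at CD97 (85 mg/kg); watched 30 min; protection = no clonic spasm lasting at least 5 s; ED50 by Litchfield-Wilcoxon.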

[16] = Evaluated for anticonvulsant property in DBA/2 mice against Locomotion assessed by Rotarod test (ip administration); value ranges from 59.4-99.3; assay type: functional, Mus musculus; procedure, shortened: as §2
[17] = Evaluated for anticonvulsant property in DBA/2 mice against Audiogenic seizures during tonic phase (ip administration); value ranges from 41.3-82.3; assay type: functional; details: Mus musculus; procedure, shortened: as §3
[18] = Evaluated for anticonvulsant property in Swiss mice against MES induced seizures; value ranges from 62.4 - 92.1; assay type: functional; details: Mus musculus
[19] = Evaluated for anticonvulsant property in DBA/2 mice against Audiogenic seizures during clonic phase (ip administration); value ranges from 60.3-91.0; assay type: functional; details: Mus musculus; procedure, shortened: as §3
[20] = Evaluated for anticonvulsant property in Swiss mice against PTZ induced seizures; value ranges from 72.2 - 114; assay type: functional; details: Mus musculus; procedure, shortened: as §4
[21] = Evaluated for anticonvulsant property in DBA/2 mice against AMPA induced seizures during clonic phase; value ranges from 13.8-37.2; assay type: functional; details: Mus musculus
[22] = Evaluated for anticonvulsant property in DBA/2 mice against Audiogenic seizures during tonic phase (ip administration); value ranges from 8.67-11.93; assay type: functional; details: Mus musculus; procedure, shortened: as §3
[23] = Evaluated for anticonvulsant property in DBA/2 mice against Audiogenic seizures during clonic phase (ip administration); value ranges from 11.8-22.0; assay type: functional; details: Mus musculus; procedure, shortened: as §3
[24] = Evaluated for anticonvulsant property in DBA/2 mice against AMPA induced seizures during tonic phase; value ranges from 11.4-28.7; assay type: functional; details: Mus musculus
[25] = Evaluated for anticonvulsant property in DBA/2 mice against audiogenic Seizures after pretreatment with Aniracetam during tonic phase, *p<0.01; value ranges from 12.7-45.5; assay type: functional; details: Mus musculus
[26] = Evaluated for anticonvulsant property in Swiss mice against PTZ induced seizures; value ranges from 41.5-78.8; assay type: functional; details: Mus musculus; procedure, shortened: as §4
[27] = Evaluated for anticonvulsant property in DBA/2 mice against Locomotion assessed by Rotarod test (ip administration); value ranges from 46.2-99.8; assay type: functional, Mus musculus; procedure, shortened: as §2
[28] = Evaluated for anticonvulsant property in DBA/2 mice against audiogenic Seizures after pretreatment with Aniracetam during clonic phase, *p<0.01; value ranges from 20.5-71.9; assay type: functional; details: Mus musculus
[29] = Evaluated for anticonvulsant property in Swiss mice against MES induced seizures; ranges from [18.6-51.0]; assay type: functional; details: Mus musculus
[30] = Evaluated for anticonvulsant property in DBA/2 mice against Audiogenic seizures during clonic phase (ip administration); value ranges from 32.5-61.2; details: Mus musculus
[31] = Evaluated for anticonvulsant property in DBA/2 mice against Locomotion assessed by Rotarod test (ip administration); value ranges from 73.8-206; assay type: functional, Mus musculus; procedure, shortened: as §2
[32] = Evaluated for anticonvulsant property in Swiss mice against PTZ induced seizures; value ranges from 51.8-113; assay type: functional; details: Mus musculus; procedure, shortened: as §4
[33] = Evaluated for anticonvulsant property in Swiss mice against MES induced seizures; ranges from [45.6-80.3]; assay type: functional; details: Mus musculus
[34] = Evaluated for anticonvulsant property in DBA/2 mice against Audiogenic seizures during tonic phase (ip administration); value ranges from 15.4-49.4; details: Mus musculus
[35] = Evaluated for anticonvulsant property in DBA/2 mice against audiogenic Seizures after pretreatment with Aniracetam during clonic phase; value ranges from 28.3-91.5; assay type: functional; details: Mus musculus
[36] = Evaluated for anticonvulsant property in DBA/2 mice against Audiogenic seizures during tonic phase (ip administration); value ranges from 14.3-31.9; assay type: functional; details: Mus musculus; procedure, shortened: as §3
[37] = Evaluated for anticonvulsant property in Swiss mice against PTZ induced seizures; value ranges from 45.6-80.3; assay type: functional; details: Mus musculus; procedure, shortened: as §4
[38] = Evaluated for anticonvulsant property in Swiss mice against MES induced seizures; value ranges from 33.5-56.0; assay type: functional; details: Mus musculus
[39] = Evaluated for anticonvulsant property in DBA/2 mice against Audiogenic seizures during clonic phase (ip administration); value ranges from 16.3-[…]; assay type: functional; details: Mus musculus; procedure, shortened: as §3
[40] = Evaluated for anticonvulsant property in DBA/2 mice against audiogenic Seizures after pretreatment with Aniracetam during tonic phase, *p<0.01; value ranges from 23.5-62.7; assay type: functional; details: Mus musculus
[41] = Evaluated for anticonvulsant property in DBA/2 mice against AMPA induced seizures during clonic phase; value ranges from 27.5-64.3; assay type: functional; details: Mus musculus
[42] = Evaluated for anticonvulsant property in DBA/2 mice against Locomotion assessed by Rotarod test (ip administration); value ranges from 65.1-126; assay type: functional, Mus musculus; procedure, shortened: as §2
[43] = Evaluated for anticonvulsant property in DBA/2 mice against AMPA induced seizures during tonic phase; value ranges from 20.6-50.3; assay type: functional; details: Mus musculus

Rm [3]: -0.145
SMILES: COc1cc2c(cc1OC)C(c1ccc([N+](=O)[O-])cc1)=NNC(=O)C2
TI [1]: Not detectable
TD50 [2]: >150 µM/kg

Rm [3]: -0.181
SMILES: COc1cc2c(cc1OC)C(c1cccc([N+](=O)[O-])c1)=NNC(=O)C2
TI [1]: Not detectable
TD50 [2]: >150 µM/kg

Rm [3]: -0.619
SMILES: COc1cc2c(cc1OC)C(c1cccc(N)c1)=NNC(=O)C2
TD50 [4]: 51.5 µM/kg

Rm [3]: -0.28
SMILES: COc1cc2c(cc1OC)C(c1ccccc1)=NNC(=O)C2
ED50 [5]: 33.9 µmol/kg
TD50 [6]: 142 µM/kg

Rm [3]: -0.647
SMILES: COc1cc2c(cc1OC)C(c1ccc(N)cc1)=NNC(=O)C2
ED50 (Mus musculus): > 50 µmol/kg
TD50 [2]: 56.8 µM/kg

Rm [3]: -0.402
SMILES: COc1cc2c(cc1OC)C(c1cccc([N+](=O)[O-])c1)=Nn1c(O)nnc1C2
ED50 [7]: 43.2 µmol/kg
TD50 [2]: >150 µM/kg
ED50 [8]: 56.4 µmol/kg

Rm [3]: -0.28
SMILES: COc1cc2c(cc1OC)C(c1ccc(F)cc1)=NNC(=O)C2
ED50 [9]: 78 µmol/kg
ED50 [10]: 57.2 µmol/kg
TD50 [2]: >150 µM/kg

Rm [3]: -0.74
SMILES: COc1cc2c(cc1OC)C(c1cccc(N)c1)=Nn1c(O)nnc1C2
ED50 [11]: 20.1 µmol/kg
selectivity ratio [12]: 3.8
ED50 [13]: 35.1 µmol/kg
ED50 [14]: 13.1 µmol/kg
ED50 [15]: 58.9 µmol/kg
TD50 [16]: 76.8 µM/kg

Rm [3]: -0.368
SMILES: COc1cc2c(cc1OC)C(c1ccc([N+](=O)[O-])cc1)=Nn1c(O)nnc1C2
ED50 [17]: 58.3 µmol/kg
ED50 [18]: 75.8 µmol/kg
ED50 [19]: 74.1 µmol/kg
TD50 [2]: >150 µM/kg
ED50 [20]: 90.7 µmol/kg

Rm [3]: -0.837
SMILES: COc1cc2c(cc1OC)C(c1ccc(N)cc1)=Nn1c(O)nnc1C2
ED50 [21]: 22.1 µmol/kg
ED50 [22]: 10.2 µmol/kg
ED50 [23]: 16.1 µmol/kg
ED50 [24]: 18.1 µmol/kg
ED50 [25]: 24.1 µmol/kg
ED50 (Mus musculus): 27.8 µmol/kg
ED50 [26]: 57.2 µmol/kg
TD50 [27]: 65.8 µM/kg
selectivity ratio [12]: 4
ED50 [28]: 38.4 µmol/kg
ED50 [29]: 30.8 µmol/kg

Rm [3]: -0.508
SMILES: COc1cc2c(cc1OC)C(c1ccccc1)=Nn1c(O)nnc1C2
ED50 [30]: 44.6 µmol/kg
TD50 [31]: 123 µM/kg
ED50 [32]: 76.5 µmol/kg
ED50 [33]: 60.5 µmol/kg
selectivity ratio [12]: 2.8
ED50 [34]: 27.5 µmol/kg

Rm [3]: -0.402
SMILES: COc1cc2c(cc1OC)C(c1ccc(F)cc1)=Nn1c(O)nnc1C2
ED50 [35]: 50.9 µmol/kg
ED50 [36]: 21.8 µmol/kg
selectivity ratio [12]: 2.8
ED50 [37]: 60.5 µmol/kg
ED50 [38]: 43.4 µmol/kg
ED50 [39]: 32.1 µmol/kg
ED50 [40]: 38.4 µmol/kg
ED50 [41]: 42.1 µmol/kg
TD50 [42]: 90.6 µM/kg
ED50 [43]: 32.2 µmol/kg

SMILES: CC1=NN=C(c2ccc(N)cc2)c2cc3c(cc2C1)OCO3 [GYKI-52466]
Rm [3]: -0.368
